Three compounds from ChEMBL document CHEMBL1154740, “Efficient microwave combinatorial synthesis of novel indolic arylpiperazine derivatives as serotoninergic ligands” (Eur J Med Chem, 2010) can be followed below.

In general, Ki refers to the dissociation constant of the complex between target and ligand, obtained from inhibition or displacement.

The target of one test is D(1A) dopamine receptor (Rattus norvegicus, UniProt P18901). Nature of the test: Displacement of [3H]SCH23390 from dopamine D1 in rat striatum by liquid scintillation counting. In outline: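 Rat corpora striata membranes in 50 mM Tris–HCl with 120 mM NaCl, 5 mM KCl, 2 mM CaCl2, 1 mM MgCl2, 0.1% ascorbic acid, pargyline, pH 7.1 at 37 °C; 3 mg fresh tissue per tube. [3H]SCH-23390 at 0.4 nM final, 15 min at 37 °C, GF/B filtration. Nonspecific binding defined with piflutixol. Ki from IC50 via Cheng–Prusoff.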
Background: Loss of bound radioactivity is the signal in a displacement assay; it reports binding, not function.

Test [1] deals with 5-hydroxytryptamine receptor 2A (Rattus norvegicus, UniProt P14842). Nature of the test: Displacement of [3H]ketanserin from 5HT2A in Sprague-Dawley rat brain cortex by liquid scintillation counting. Particulars: read-out: Ki; call rule not given here. In outline: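 Frontal cortex of male Sprague–Dawley rats (180–220 g), in 50 mM Tris-HCl, 0.5 mM EDTA, 10 mM MgCl2, pH 7.4, plus 0.1% ascorbate and pargyline. Triplicate 2.0 mL assays: 5-HT2A with 5 mg tissue and 0.4 nM [3H]ketanserin; 5-HT2C with 10 mg tissue and 1 nM [3H]mesulergine. 15 min at 37 °C, PEI-soaked filters. IC50 from six concentrations converted to Ki (Cheng–Prusoff).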

SMILES strings stand for the structures.

Chain of D(1A) dopamine receptor (P18901 whole entry): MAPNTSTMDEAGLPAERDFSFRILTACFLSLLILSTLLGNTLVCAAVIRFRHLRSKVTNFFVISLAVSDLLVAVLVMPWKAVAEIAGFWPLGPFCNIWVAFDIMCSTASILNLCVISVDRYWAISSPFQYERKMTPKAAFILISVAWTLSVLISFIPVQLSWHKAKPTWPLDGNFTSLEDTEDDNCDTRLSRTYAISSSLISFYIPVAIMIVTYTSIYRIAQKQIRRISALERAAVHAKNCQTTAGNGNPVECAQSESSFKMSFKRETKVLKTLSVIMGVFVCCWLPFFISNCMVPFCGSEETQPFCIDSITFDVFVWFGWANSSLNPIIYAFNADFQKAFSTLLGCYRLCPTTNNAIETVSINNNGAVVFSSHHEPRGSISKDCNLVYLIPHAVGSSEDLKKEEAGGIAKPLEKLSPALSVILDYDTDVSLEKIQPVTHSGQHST
Chain of 5-hydroxytryptamine receptor 2A (P14842 whole entry): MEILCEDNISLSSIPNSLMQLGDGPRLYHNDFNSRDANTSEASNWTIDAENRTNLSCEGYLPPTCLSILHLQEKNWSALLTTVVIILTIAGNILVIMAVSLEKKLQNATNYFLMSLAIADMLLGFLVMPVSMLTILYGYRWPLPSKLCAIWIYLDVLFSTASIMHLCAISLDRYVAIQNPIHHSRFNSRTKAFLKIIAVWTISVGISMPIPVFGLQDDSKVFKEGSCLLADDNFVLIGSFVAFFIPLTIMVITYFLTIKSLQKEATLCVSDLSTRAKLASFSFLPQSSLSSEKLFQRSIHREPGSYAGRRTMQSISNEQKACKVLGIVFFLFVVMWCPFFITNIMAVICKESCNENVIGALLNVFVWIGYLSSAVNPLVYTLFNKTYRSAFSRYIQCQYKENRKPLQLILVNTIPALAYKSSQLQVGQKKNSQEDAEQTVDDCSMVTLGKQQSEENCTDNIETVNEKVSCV

With `CCOC(=O)c1cc2cc(OCCCN3CCN(c4ccc(OC)cc4)CC3)ccc2[nH]1`, the inhibition constant Ki result at D(1A) dopamine receptor was “Not Active”; in test [1], 10 µM.
For `CCOC(=O)c1cc2cc(OCCCN3CCN(c4cccc(Cl)c4)CC3)ccc2[nH]1`, the inhibition constant Ki at D(1A) dopamine receptor (read-out: Ki) came to 1.07 µM.
For `CCOC(=O)c1cc2cc(OCCCN3CCN(Cc4ccc5c(c4)OCO5)CC3)ccc2[nH]1`, the inhibitory constant (Ki) was determined as 10 µM on D(1A) dopamine receptor (read-out: Ki) and 0.0261 µM in test [1].
